ChEMBL document CHEMBL1153046, “Synthesis and antitumor activity of substituted triazolo[4,3-a]pyrimidin-6-sulfonamide with an incorporated thiazolidinone moiety” (2009)

Columns and labels:
Type in all cases: functional
[1] = test system: SK-OV-3; assay: Growth inhibition of human SKOV3 cells after 48 hrs by sulforhodamine B assay; settings: SK-OV-3, 48 h
Outline: (§1)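 NCI 60-cell-line panel. Cells are grown in RPMI1640 with 5% fetal calf serum and 2 mM L-glutamine, seeded at a density set by growth characteristics, and preincubated 24 h. Compound is tested at a minimum of five concentrations at 10-fold dilution, with 48 h continuous exposure. Viability is read by sulforhodamine B protein assay. GI50, TGI and LC50 come from dose-response curves.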

[2] = test system: NCI-H460; assay: Antiproliferative activity against human NCI-H460 cells assessed as cell growth at 100 uM after 48 hrs by alamar blue assay; settings: NCI-H460, 48 h, read-out: Activity
Outline: (§2)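 NCI three-cell-line primary screen. Cells are seeded and preincubated in microtiter plates. Compound is added at a single 10^-4 M concentration and cultures are incubated 48 h. The end-point is read with alamar blue. Results are given as percent growth relative to untreated control cells.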

[3] = test system: OVCAR-5; assay: Growth inhibition of human OVCAR5 cells after 48 hrs by sulforhodamine B assay; settings: OVCAR-5, 48 h; outline: as §1
[4] = test system: TK-10; assay: Growth inhibition of human TK10 cells after 48 hrs by sulforhodamine B assay; settings: TK-10, 48 h
Outline: (§3)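 NCI 60-cell-line panel (nine cancer types), with cells grown in RPMI1640 plus 5% fetal calf serum and 2 mM L-glutamine. Cells are seeded at a density that depends on the line and preincubated 24 h. Compounds are then applied at a minimum of five 10-fold dilutions over a 5-log range with 48 h continuous exposure. Viability is read by SRB protein assay, and GI50 is derived from dose-response curves in units of 10^-5 M.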

[5] = test system: PC-3; assay: Growth inhibition of human PC3 cells after 48 hrs by sulforhodamine B assay; settings: PC-3, 48 h; outline: as §1
[6] = test system: 786-0; assay: Growth inhibition of human 786-0 cells after 48 hrs by sulforhodamine B assay; settings: 786-0, 48 h; for CC50: read-out: LC50 (the source's name); outline: as §1
[7] = test system: LOX IMVI; assay: Growth inhibition of human LOXIMVI cells after 48 hrs by sulforhodamine B assay; outline: as §1
[8] = test system: SK-MEL-28; assay: Growth inhibition of human SK-MEL-28 cells after 48 hrs by sulforhodamine B assay; settings: SK-MEL-28, 48 h; outline: as §1
[9] = test system: HOP-92; assay: Growth inhibition of human HOP92 cells after 48 hrs by sulforhodamine B assay; settings: HOP-92, 48 h; outline: as §1
[10] = test system: SNB-75; assay: Growth inhibition of human SNB75 cells after 48 hrs by sulforhodamine B assay; settings: SNB-75, 48 h; outline: as §3
[11] = test system: SW-620; assay: Growth inhibition of human SW620 cells after 48 hrs by sulforhodamine B assay; settings: SW-620, 48 h; outline: as §3
[12] = test system: UO-31; assay: Growth inhibition of human UO31 cells after 48 hrs by sulforhodamine B assay; settings: UO-31, 48 h; outline: as §3
[13] = test system: OVCAR-3; assay: Growth inhibition of human OVCAR-3 cells after 48 hrs by sulforhodamine B assay; settings: OVCAR-3, 48 h; outline: as §1
[14] = test system: BT-549; assay: Growth inhibition of human BT549 cells after 48 hrs by sulforhodamine B assay; settings: BT-549, 48 h; outline: as §1
[15] = test system: MCF7; assay: Antiproliferative activity against human MCF7 cells assessed as cell growth at 100 uM after 48 hrs by alamar blue assay; settings: MCF7, 48 h, read-out: Activity; outline: as §2
[16] = test system: NCI/ADR-RES; assay: Growth inhibition of human NCI/ADR-RES cells after 48 hrs by sulforhodamine B assay; outline: as §1
[17] = test system: SK-MEL-5; assay: Growth inhibition of human SK-MEL-5 cells after 48 hrs by sulforhodamine B assay; settings: SK-MEL-5, 48 h; for CC50: read-out: LC50 (the source's name); outline: as §1
[18] = test system: T47D; assay: Growth inhibition of human T47D cells after 48 hrs by sulforhodamine B assay; outline: as §3
[19] = test system: OVCAR-4; assay: Growth inhibition of human OVCAR4 cells after 48 hrs by sulforhodamine B assay; settings: OVCAR-4, 48 h; outline: as §1
[20] = test system: UACC-62; assay: Growth inhibition of human UACC62 cells after 48 hrs by sulforhodamine B assay; settings: UACC-62, 48 h; for CC50: read-out: LC50 (the source's name); outline: as §3
[21] = test system: NCI-H23; assay: Growth inhibition of human NCI-H23 cells after 48 hrs by sulforhodamine B assay; settings: NCI-H23, 48 h; outline: as §1
[22] = test system: ACHN; assay: Growth inhibition of human ACHN cells after 48 hrs by sulforhodamine B assay; settings: for CC50: read-out: LC50 (the source's name); outline: as §1
[23] = test system: NCI-H522; assay: Growth inhibition of human NCI-H522 cells after 48 hrs by sulforhodamine B assay; settings: NCI-H522, 48 h; outline: as §1
[24] = test system: SR; assay: Growth inhibition of human SR cells after 48 hrs by sulforhodamine B assay; outline: as §3
[25] = test system: SF-268; assay: Antiproliferative activity against human SF268 cells assessed as cell growth at 100 uM after 48 hrs by alamar blue assay; settings: SF-268, 48 h, read-out: Activity; outline: as §2
[26] = test system: CAKI-1; assay: Growth inhibition of human Caki1 cells after 48 hrs by sulforhodamine B assay; settings: CAKI-1, 48 h; outline: as §1
[27] = test system: HOP-62; assay: Growth inhibition of human HOP62 cells after 48 hrs by sulforhodamine B assay; settings: HOP-62, 48 h; outline: as §1
[28] = test system: M14; assay: Growth inhibition of human M14 cells after 48 hrs by sulforhodamine B assay; settings: M14, 48 h; outline: as §1
[29] = test system: SN12C; assay: Growth inhibition of human SN12C cells after 48 hrs by sulforhodamine B assay; outline: as §1
[30] = test system: HCT-15; assay: Growth inhibition of human HCT15 cells after 48 hrs by sulforhodamine B assay; settings: HCT-15, 48 h; outline: as §1
[31] = test system: SF-268; assay: Growth inhibition of human SF268 cells after 48 hrs by sulforhodamine B assay; settings: SF-268, 48 h; for CC50: read-out: LC50 (the source's name); outline: as §1

COc1ccc(/C=N/c2nc3[nH]nc(C)n3c(=O)c2S(=O)(=O)NN2C(=O)C(CN3CCN(C)CC3)SC2c2ccc(OC)cc2)cc1 (stereo not given)
GI50 [1]: 27.1 µM
TGI [1]: 73.3 µM
growth at 100 µM [2]: 0%
GI50 [3]: 24.3 µM
LC50 (concentration causing 50% net cell kill) [3]: 90.7 µM
TGI [3]: 47 µM
GI50 [4]: 19.4 µM
LC50 [4]: 82.1 µM
TGI [4]: 39.9 µM
GI50 [5]: 14.7 µM
LC50 (concentration killing 50% of cells) [5]: 70.2 µM
TGI [5]: 32.2 µM
GI50 [6]: 16.2 µM
TGI [6]: 31.2 µM
CC50 [6]: 59.9 µM
GI50 [7]: 7.4 µM
TGI [7]: > 100 µM
GI50 [8]: 30.3 µM
TGI [8]: 78.2 µM
GI50 [9]: 17.8 µM
LC50 [9]: 74.2 µM
TGI [9]: 36.4 µM
GI50 [10]: 23.6 µM
TGI [10]: 51.8 µM
GI50 [11]: 30.4 µM
GI50 [12]: 20.6 µM
LC50 [12]: 70.5 µM
TGI [12]: 38.1 µM
GI50 [13]: 21.5 µM
LC50 (concentration killing 50% of cells) [13]: 75.3 µM
TGI [13]: 40.2 µM
GI50 [14]: 19.1 µM
TGI [14]: 46.3 µM
growth at 100 µM [15]: 9%
GI50 [16]: 14.1 µM
TGI [16]: 40.2 µM
GI50 [17]: 19.3 µM
TGI [17]: 39 µM
CC50 [17]: 78.5 µM
GI50 [18]: 31.2 µM
TGI [18]: 89.4 µM
GI50 [19]: 23.3 µM
LC50 [19]: 96.5 µM
TGI [19]: 47.4 µM
GI50 [20]: 18.9 µM
TGI [20]: 38.4 µM
CC50 [20]: 77.8 µM
GI50 [21]: 20.5 µM
TGI [21]: 48.1 µM
GI50 [22]: 17.4 µM
TGI [22]: 34.5 µM
CC50 [22]: 68.4 µM
GI50 [23]: 21.9 µM
TGI [23]: 47.7 µM
GI50 [24]: 7.72 µM
LC50 (concentration killing 50% of cells) [24]: 84.9 µM
TGI [24]: 27.5 µM
growth at 100 µM [25]: 18%
GI50 [26]: 20.9 µM
LC50 (50% lethal concentration) [26]: 77.8 µM
TGI [26]: 40.3 µM
GI50 [27]: 20.2 µM
LC50 [27]: 82.6 µM
TGI [27]: 40.9 µM
GI50 [28]: 17 µM
LC50 (concentration killing 50% of cells) [28]: 78 µM
TGI [28]: 36.5 µM
GI50 [29]: 18.6 µM
LC50 [29]: 68.9 µM
TGI [29]: 35.8 µM
GI50 [30]: 17.2 µM
TGI [30]: 70.8 µM
GI50 [31]: 17.7 µM
TGI [31]: 42 µM
CC50 [31]: 99.6 µM

COc1ccc(/C=N/c2nc3[nH]nc(C)n3c(=O)c2S(=O)(=O)NN2C(=O)C(CN3CCOCC3)SC2c2cccs2)cc1 (stereo not given)
GI50 [1]: 20.2 µM
TGI [1]: > 100 µM
growth at 100 µM [2]: 13%
GI50 [3]: 43.4 µM
LC50 (concentration causing 50% net cell kill) [3]: > 100 µM
TGI [3]: > 100 µM
GI50 [4]: 20.8 µM
LC50 [4]: > 100 µM
TGI [4]: 92 µM
GI50 [5]: 3.92 µM
LC50 (concentration killing 50% of cells) [5]: > 100 µM
TGI [5]: 95.8 µM
GI50 [6]: 5.82 µM
TGI [6]: > 100 µM
CC50 [6]: > 100 µM
GI50 [7]: 8.97 µM
TGI [7]: > 100 µM
GI50 [8]: 82.1 µM
TGI [8]: > 100 µM
GI50 [9]: 12.4 µM
LC50 [9]: > 100 µM
TGI [9]: > 100 µM
GI50 [10]: 35.5 µM
TGI [10]: > 100 µM
GI50 [11]: 6.11 µM
GI50 [12]: 14.5 µM
LC50 [12]: > 100 µM
TGI [12]: 86.4 µM
GI50 [13]: 3.6 µM
LC50 (concentration killing 50% of cells) [13]: > 100 µM
TGI [13]: > 100 µM
GI50 [14]: 18 µM
TGI [14]: > 100 µM
growth at 100 µM [15]: 24%
GI50 [16]: 9.98 µM
TGI [16]: 64.8 µM
GI50 [17]: 3.71 µM
TGI [17]: 24 µM
CC50 [17]: > 100 µM
GI50 [18]: 48 µM
TGI [18]: > 100 µM
GI50 [19]: > 100 µM
LC50 [19]: > 100 µM
TGI [19]: > 100 µM
GI50 [20]: 3.7 µM
TGI [20]: 31.4 µM
CC50 [20]: > 100 µM
GI50 [21]: 44.5 µM
TGI [21]: > 100 µM
GI50 [22]: 5.48 µM
TGI [22]: > 100 µM
CC50 [22]: > 100 µM
GI50 [23]: 4.35 µM
TGI [23]: 27.3 µM
GI50 [24]: 1.1 µM
LC50 (concentration killing 50% of cells) [24]: 9.2 µM
TGI [24]: 3.2 µM
growth at 100 µM [25]: 56%
GI50 [26]: 12.1 µM
LC50 (50% lethal concentration) [26]: > 100 µM
TGI [26]: > 100 µM
GI50 [27]: 13.9 µM
LC50 [27]: > 100 µM
TGI [27]: > 100 µM
GI50 [28]: 6.79 µM
LC50 (concentration killing 50% of cells) [28]: > 100 µM
TGI [28]: 38.7 µM
GI50 [29]: 16.8 µM
LC50 [29]: > 100 µM
TGI [29]: 85.7 µM
GI50 [30]: 4.52 µM
TGI [30]: 71.7 µM
GI50 [31]: 18.5 µM
TGI [31]: > 100 µM
CC50 [31]: > 100 µM
